From article PMC3536955 (Osteoporosis International, 2012)

Experiments:
Assay type in all cases: in vivo, postmenopausal Japanese women
[1] = Safety: adverse events after injection
How it was run: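 Adverse events were recorded after a single s.c. injection of drug or identical-looking placebo in a randomised, double-blind study of postmenopausal women aged 60–79 y, with 10 per group. Events and abnormal laboratory changes were coded by MedDRA/J version 9.0 by system organ class and preferred term, and classified as adverse drug reactions where applicable. Follow-up lasted until day 15.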

[2] = system: intact PTH; assay: Serum intact PTH; conditions: n = 10
How it was run: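 Intact PTH in serum was measured by electrochemiluminescence immunoassay. Postmenopausal women aged 60–79 y were randomised double-blind to placebo or a single s.c. dose, given at 0800 h straight after baseline sampling. Blood was drawn at 15, 30, 45, 60, 90, 120, 180, 240, 360 and 720 min, then mornings of days 2, 4, 6, 8, 11, 13 and 15. Baseline median and follow-up distribution were reported.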

[3] = system: urinary cross-linked C-telopeptide of type I collagen (CTX); assay: Bone resorption marker urinary CTX; conditions: n = 10
How it was run: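 Urine was collected at baseline (0800 h), at 120, 240, 360 and 720 min after a single s.c. injection, and on mornings of days 2, 4, 6, 8, 11, 13 and 15. Subjects were postmenopausal women aged 60–79 y in a randomised, double-blind, placebo-controlled design. CTX was measured by ELISA (inter-assay CV 2.4–9.0 %), with each participant's samples in one batch. Median and distribution were summarised.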

[4] = system: osteocalcin; assay: Bone formation marker serum osteocalcin; conditions: n = 10
How it was run: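 Women aged 60–79 y were randomised double-blind to placebo or one s.c. injection at 0800 h, given after baseline blood. Serum was sampled 15–720 min post-dose, then each morning on days 2, 4, 6, 8, 11, 13 and 15. Osteocalcin was measured by BGP-IRMA (inter-assay CV 4.7–7.6 %), in a single batch per participant. Values were summarised as baseline median and follow-up distribution.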

[5] = Pharmacokinetics: plasma teriparatide acetate concentration
How it was run: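 Plasma was sampled before and at 15, 30, 45, 60, 90, 120, 180, 240, 360 and 720 min after one s.c. injection at 0800 h in postmenopausal women. Drug was assayed with a rat PTH IRMA kit (range 10 to 1,000 pg/mL). Cmax, AUClast, AUCinf, Tmax and T1/2 were derived for active-dose recipients only. Concentrations are given as mean ± SD.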

[6] = system: P1NP; assay: Bone formation marker serum P1NP; conditions: n = 10
How it was run: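 Randomised, double-blind, placebo-controlled trial in women aged 60–79 y. A single s.c. dose was given at 0800 h after baseline sampling. Serum was drawn 15–720 min post-dose and on mornings of days 2, 4, 6, 8, 11, 13 and 15. P1NP was measured by radioimmunoassay (inter-assay CV 2.7–5.0 %), with each subject's samples in one batch. Median baseline and follow-up distribution were reported.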

[7] = system: 1,25-Dihydroxy vitamin D (1,25(OH)2D); assay: Serum 1,25; conditions: n = 10
How it was run: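 Serum 1,25(OH)2D was measured by radio receptor assay (inter-assay CV 11.3–13.2 %), with each participant's samples in a single batch. Women aged 60–79 y received one s.c. injection or placebo at 0800 h after baseline blood, in a double-blind randomised design. Sampling ran from 15–720 min and on mornings of days 2, 4, 6, 8, 11, 13 and 15. Median baseline and follow-up distribution were tabulated.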

[8] = system: Serum cross-linked N-telopeptide of type I collagen (NTX); assay: Bone resorption marker serum NTX; conditions: n = 10
How it was run: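 Serum NTX was measured by ELISA (inter-assay CV 6.9–11.1 %), with all of a participant's samples run together. The trial was a placebo-controlled, double-blind, single-centre study in postmenopausal women aged 60–79 y, each given one s.c. injection after 0800 h baseline sampling. Blood was taken at 15–720 min and on mornings of days 2–15. Baseline median and follow-up distribution were tabulated.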

[9] = 4 to 15 days, 28.2 μg single s.c.
[10] = 4 to 15 days, 56.5 μg single s.c.

Tmax ([5]; female, human, sc): 1 h
AUC(0-inf) ([5]; female, human, sc, 28.2 ug): 0.468 ng·h/mL
AUC(0-inf) ([5]; female, human, sc, 56.5 ug): 0.879 ng·h/mL
AUC(0-t) ([5]; female, human, sc, 56.5 ug): 0.832 ng·h/mL
time after injection at which teriparatide concentration disappeared ([5]; single s.c. injection 28.2 or 56.5 μg): 6 h
Structure (SMILES): CC[C@H](C)[C@H](NC(=O)[C@H](CCC(=O)O)NC(=O)[C@H](CO)NC(=O)[C@@H](NC(=O)[C@@H](N)CO)C(C)C)C(=O)N[C@@H](CCC(N)=O)C(=O)N[C@@H](CC(C)C)C(=O)N[C@@H](CCSC)C(=O)N[C@@H](Cc1cnc[nH]1)C(=O)N[C@@H](CC(N)=O)C(=O)N[C@@H](CC(C)C)C(=O)NCC(=O)N[C@@H](CCCCN)C(=O)N[C@@H](Cc1cnc[nH]1)C(=O)N[C@@H](CC(C)C)C(=O)N[C@@H](CC(N)=O)C(=O)N[C@@H](CO)C(=O)N[C@@H](CCSC)C(=O)N[C@@H](CCC(=O)O)C(=O)N[C@@H](CCCN=C(N)N)C(=O)N[C@H](C(=O)N[C@@H](CCC(=O)O)C(=O)N[C@@H](Cc1c[nH]c2ccccc12)C(=O)N[C@@H](CC(C)C)C(=O)N[C@@H](CCCN=C(N)N)C(=O)N[C@@H](CCCCN)C(=O)N[C@@H](CCCCN)C(=O)N[C@@H](CC(C)C)C(=O)N[C@@H](CCC(N)=O)C(=O)N[C@@H](CC(=O)O)C(=O)N[C@H](C(=O)N[C@@H](Cc1cnc[nH]1)C(=O)N[C@@H](CC(N)=O)C(=O)N[C@@H](Cc1ccccc1)C(=O)O)C(C)C)C(C)C [teriparatide]
Any adverse event ([1]; 28.2 μg single s.c., n = 10): 10 (100) n (%)
Decreased appetite ([1]; 28.2 μg single s.c., n = 10): 1 (10) n (%)
Decreased blood pressure ([1]; 28.2 μg single s.c., n = 10): 1 (10) n (%)
Erythema ([1]; 28.2 μg single s.c., n = 10): 1 (10) n (%)
Muscle spasms ([1]; 28.2 μg single s.c., n = 10): 1 (10) n (%)
Palpitations ([1]; 28.2 μg single s.c., n = 10): 1 (10) n (%)
Positional vertigo ([1]; 28.2 μg single s.c., n = 10): 1 (10) n (%)
Rhinorrhea ([1]; 28.2 μg single s.c., n = 10): 1 (10) n (%)
Somnolence ([1]; 28.2 μg single s.c., n = 10): 1 (10) n (%)
Vomiting ([1]; 28.2 μg single s.c., n = 10): 1 (10) n (%)
Any adverse event ([1]; 56.5 μg single s.c., n = 10): 10 (100) n (%)
Conjunctival hyperemia ([1]; 56.5 μg single s.c., n = 10): 1 (10) n (%)
Decreased appetite ([1]; 56.5 μg single s.c., n = 10): 1 (10) n (%)
Eye pain ([1]; 56.5 μg single s.c., n = 10): 1 (10) n (%)
Headache ([1]; 56.5 μg single s.c., n = 10): 3 (30) n (%)
Hot flashes ([1]; 56.5 μg single s.c., n = 10): 1 (10) n (%)
Nasopharyngitis ([1]; 56.5 μg single s.c., n = 10): 1 (10) n (%)
Nausea ([1]; 56.5 μg single s.c., n = 10): 1 (10) n (%)
Pharynx discomfort ([1]; 56.5 μg single s.c., n = 10): 1 (10) n (%)
Rhinorrhea ([1]; 56.5 μg single s.c., n = 10): 1 (10) n (%)
Somnolence ([1]; 56.5 μg single s.c., n = 10): 5 (50) n (%)
Vomiting ([1]; 56.5 μg single s.c., n = 10): 1 (10) n (%)
severity and outcome of ADRs ([1]; 28.2 and 56.5 μg groups, most ADRs): mild and resolved without intervention
changes in laboratory values before or after administration ([1]; throughout the study duration): no significant changes
Intact-PTH, Max ([2]; 2 to 24 h, 28.2 μg single s.c.): 66.0 pg/mL
Intact-PTH, Median ([2]; 2 to 24 h, 28.2 μg single s.c.): 34.5 pg/mL
Intact-PTH, Min ([2]; 2 to 24 h, 28.2 μg single s.c.): 17.0 pg/mL
Intact-PTH, Max ([2]; 2 to 24 h, 56.5 μg single s.c.): 65.0 pg/mL
Intact-PTH, Median ([2]; 2 to 24 h, 56.5 μg single s.c.): 35.0 pg/mL
Intact-PTH, Min ([2]; 2 to 24 h, 56.5 μg single s.c.): 18.0 pg/mL
Intact-PTH, Max [2, 9]: 64.0 pg/mL
Intact-PTH, Median [2, 9]: 45.5 pg/mL
Intact-PTH, Min [2, 9]: 25.0 pg/mL
Intact-PTH, Max [2, 10]: 109.0 pg/mL
Intact-PTH, Median [2, 10]: 49.0 pg/mL
Intact-PTH, Min [2, 10]: 26.0 pg/mL
Urinary CTX, Max ([3]; 2 to 24 h, 28.2 μg single s.c.): 958.0 µg/mmol
Urinary CTX, Median ([3]; 2 to 24 h, 28.2 μg single s.c.): 402.5 µg/mmol
Urinary CTX, Min ([3]; 2 to 24 h, 28.2 μg single s.c.): 192.0 µg/mmol
Urinary CTX, Max ([3]; 2 to 24 h, 56.5 μg single s.c.): 1190.0 µg/mmol
Urinary CTX, Median ([3]; 2 to 24 h, 56.5 μg single s.c.): 508.5 µg/mmol
Urinary CTX, Min ([3]; 2 to 24 h, 56.5 μg single s.c.): 238.0 µg/mmol
Urinary CTX, Max [3, 9]: 655.0 µg/mmol
Urinary CTX, Median [3, 9]: 351.0 µg/mmol
Urinary CTX, Min [3, 9]: 106.0 µg/mmol
Urinary CTX, Max [3, 10]: 972.0 µg/mmol
Urinary CTX, Median [3, 10]: 351.0 µg/mmol
Urinary CTX, Min [3, 10]: 142.0 µg/mmol
Serum osteocalcin, Max ([4]; 2 to 24 h, 28.2 μg single s.c.): 12.7 ng/mL
Serum osteocalcin, Median ([4]; 2 to 24 h, 28.2 μg single s.c.): 7.6 ng/mL
Serum osteocalcin, Min ([4]; 2 to 24 h, 28.2 μg single s.c.): 4.6 ng/mL
Serum osteocalcin, Max ([4]; 2 to 24 h, 56.5 μg single s.c.): 16.7 ng/mL
Serum osteocalcin, Median ([4]; 2 to 24 h, 56.5 μg single s.c.): 7.4 ng/mL
Serum osteocalcin, Min ([4]; 2 to 24 h, 56.5 μg single s.c.): 3.2 ng/mL
Serum osteocalcin, Max [4, 9]: 12.2 ng/mL
Serum osteocalcin, Median [4, 9]: 8.1 ng/mL
Serum osteocalcin, Min [4, 9]: 4.6 ng/mL
Serum osteocalcin, Max [4, 10]: 17.9 ng/mL
Serum osteocalcin, Median [4, 10]: 7.9 ng/mL
Serum osteocalcin, Min [4, 10]: 4.3 ng/mL
Serum P1NP, Max ([6]; 2 to 24 h, 28.2 μg single s.c.): 77.4 ng/mL
Serum P1NP, Median ([6]; 2 to 24 h, 28.2 μg single s.c.): 47.4 ng/mL
Serum P1NP, Min ([6]; 2 to 24 h, 28.2 μg single s.c.): 28.0 ng/mL
Serum P1NP, Max ([6]; 2 to 24 h, 56.5 μg single s.c.): 101.0 ng/mL
Serum P1NP, Median ([6]; 2 to 24 h, 56.5 μg single s.c.): 49.1 ng/mL
Serum P1NP, Min ([6]; 2 to 24 h, 56.5 μg single s.c.): 13.0 ng/mL
Serum P1NP, Max [6, 9]: 80.2 ng/mL
Serum P1NP, Median [6, 9]: 53.5 ng/mL
Serum P1NP, Min [6, 9]: 30.7 ng/mL
Serum P1NP, Max [6, 10]: 118.0 ng/mL
Serum P1NP, Median [6, 10]: 56.9 ng/mL
Serum P1NP, Min [6, 10]: 18.3 ng/mL
1,25(OH)2D, Max ([7]; 2 to 24 h, 28.2 μg single s.c.): 118.0 pg/mL
1,25(OH)2D, Median ([7]; 2 to 24 h, 28.2 μg single s.c.): 67.5 pg/mL
1,25(OH)2D, Min ([7]; 2 to 24 h, 28.2 μg single s.c.): 37.0 pg/mL
1,25(OH)2D, Max ([7]; 2 to 24 h, 56.5 μg single s.c.): 136.0 pg/mL
1,25(OH)2D, Median ([7]; 2 to 24 h, 56.5 μg single s.c.): 70.5 pg/mL
1,25(OH)2D, Min ([7]; 2 to 24 h, 56.5 μg single s.c.): 33.0 pg/mL
1,25(OH)2D, Max [7, 9]: 99.0 pg/mL
1,25(OH)2D, Median [7, 9]: 56.0 pg/mL
1,25(OH)2D, Min [7, 9]: 21.0 pg/mL
1,25(OH)2D, Max [7, 10]: 94.0 pg/mL
1,25(OH)2D, Median [7, 10]: 54.0 pg/mL
1,25(OH)2D, Min [7, 10]: 18.0 pg/mL
Serum NTX, Max ([8]; 2 to 24 h, 28.2 μg single s.c.): 21.7 nM BCE/L
Serum NTX, Median ([8]; 2 to 24 h, 28.2 μg single s.c.): 14.2 nM BCE/L
Serum NTX, Min ([8]; 2 to 24 h, 28.2 μg single s.c.): 9.2 nM BCE/L
Serum NTX, Max ([8]; 2 to 24 h, 56.5 μg single s.c.): 27.7 nM BCE/L
Serum NTX, Median ([8]; 2 to 24 h, 56.5 μg single s.c.): 13.8 nM BCE/L
Serum NTX, Min ([8]; 2 to 24 h, 56.5 μg single s.c.): 7.2 nM BCE/L
Serum NTX, Max [8, 9]: 20.4 nM BCE/L
Serum NTX, Median [8, 9]: 13.2 nM BCE/L
Serum NTX, Min [8, 9]: 7.2 nM BCE/L
Serum NTX, Max [8, 10]: 20.6 nM BCE/L
Serum NTX, Median [8, 10]: 10.7 nM BCE/L
Serum NTX, Min [8, 10]: 7.5 nM BCE/L
